The values below come from ChEMBL document CHEMBL4680120, “Novel anti-Alzheimer phenol-lipoyl hybrids: Synthesis, physico-chemical characterization, and biological evaluation” (Eur J Med Chem, 2020).

The subject of series [1] is SH-SY5Y. The series can be described thus: Neuroprotective activity against amyloid beta (1 to 42)-induced apoptosis in human SH-SY5Y cells assessed as early apoptotic cells at IC50 measured after 48 hrs by Annexin-V/Propidium iodide staining based flow cytometry (reference value: 0.74%). Format: functional. A general note: A flow cytometer gives signals particle by particle.

The nature of series [2]: Stability in simulated gastric fluid at pH 1.2 assessed as relative difference measured after 60 mins in presence of pepsin by HPLC analysis. It counts as ADME. The conditions noted are these: isolated protein, pH 1.2, 1 h. Summed up: (§1)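 Incubation in simulated gastric fluid (pH 1.2, pepsin) or simulated intestinal fluid (pH 6.8, pancreatin). Aliquots deproteinized with ice-cold acetonitrile, centrifuged at 4°C and 12000 rpm for 10 min, filtered, analyzed by HPLC. RD% = (Ci − Cf)/Ci × 100. Stable if RD < 5%. Means of three experiments.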

A short description of series [3]: Stability in simulated gastric fluid at pH 1.2 assessed as relative difference measured after 15 mins in presence of pepsin by HPLC analysis. Format: ADME. The note with it: isolated protein, pH 1.2, 0.25 h. Summed up:
as §1

Series [4] has as its system Erythrocyte. Kind of series: Cytoprotective activity against H2O2-induced oxidative damage in human RBC assessed as restoration of antioxidant activity measured after 72 hrs by TAC assay. Format: functional, cell-based.
Series [5] relates to SH-SY5Y. The series can be described thus: Neuroprotective activity against amyloid beta (1 to 42)-induced apoptosis in human SH-SY5Y cells assessed as decrease in DNA fragmentation at IC50 measured after 48 hrs by Hoechst 33258 staining based fluorescence microscopic assay. It counts as functional, cell-based. Summed up:
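Differentiated SH-SY5Y cells, 4×10^4 per well, exposed 48 h to Aβ1-42 (20 μM) with or without hybrid. Fixed in 4% paraformaldehyde for 30 min, stained with Hoechst 33258 for 15 min. Nuclear chromatin condensation and DNA fragmentation scored by fluorescence microscopy at ×200.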

Series [6] concerns SH-SY5Y. Kind of series: Neuroprotective activity against amyloid beta (1 to 42)-induced toxicity in human SH-SY5Y cells assessed as increase in PSEN mRNA expression at IC50 measured after 48 hrs by SYBR green dye based RT-qPCR analysis. It counts as functional, cell-based. Summed up: (§2)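 Differentiated SH-SY5Y cells in 6-well plates treated 48 h with Aβ1-42 (20 μM) with or without hybrid. mRNA of AD-related genes measured by RT-qPCR, normalized to β-actin. Expressed as fold change versus untreated cells. Triplicate experiments.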
A general note: In qPCR the cycle at which signal appears reflects the starting amount.

Series [7] has as its system Erythrocyte. Kind of series: Antioxidant activity in human RBC assessed as increase in total antioxidant capacity level up to 400 ug/ml measured after 72 hrs relative to control. The conditions noted are these: dose microg/ml <=400. Format: functional.
The test system of series [8] is SH-SY5Y. Kind of series: Neuroprotective activity against amyloid beta (1 to 42)-induced toxicity in human SH-SY5Y cells assessed as decrease in […] mRNA expression at IC50 measured after 48 hrs by SYBR green dye based RT-qPCR analysis. It counts as functional, cell-based. Summed up: as §2
Series [9] relates to SH-SY5Y. Kind of series: Cytotoxicity against human SH-SY5Y cells assessed as reduction in cell viability at 1 to 250 mg/l measured after 48 hrs by MTT assay. It counts as cell-based. The note with it: dose 1-250 mg/L. Summed up: (§3)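 SH-SY5Y cells grown in DMEM/F12 with 10% FBS and differentiated with retinoic acid (10 μM), seeded at 1×10^4 per well and cultured 24 h. Cells were given hybrids at 1–250 mg/L with or without Aβ1-42 (20 μM) for 48 h. MTT (5 mg/mL) added for 4 h at 37°C, DMSO solubilization, read at 570/630 nm. LDH read at 450 nm. Five independent experiments.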
For orientation: Tetrazolium dyes change colour on reduction, which living cells bring about.

Series [10] relates to Erythrocyte. Kind of series: Cytoprotective activity against H2O2-induced oxidative damage in human RBC assessed as recovery of H2O2-induced cell death at 50 to 100 uM measured after 72 hrs by LDH release assay relative to control. It counts as functional. The note with it: dose 50-100 µM. Summed up: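 Heparinised human whole blood cultured in phytohemagglutinin-containing chromosome medium and co-incubated with hybrids and H2O2 at 37C for 72 h. LDH released into the culture medium was measured with a commercial kit. Triton X-100 served as positive control, with untreated cultures as reference. Cytoprotection was expressed as viability relative to control.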

Series [11] concerns SH-SY5Y. The series can be described thus: Neuroprotective activity against amyloid beta (1 to 42)-induced apoptosis in human SH-SY5Y cells assessed as late apoptotic cells at IC50 measured after 48 hrs by Annexin-V/Propidium iodide staining based flow cytometry (reference value: 33.72%). It counts as functional.
Series [12] has as its system SH-SY5Y. The series can be described thus: Neuroprotective activity against amyloid beta (1 to 42)-induced apoptosis in human SH-SY5Y cells assessed as necrotic cells at IC50 measured after 48 hrs by Annexin-V/Propidium iodide staining based flow cytometry (reference value: 6.99%). Format: functional.
Series [13] concerns SH-SY5Y. The series can be described thus: Neuroprotective activity against amyloid beta (1 to 42)-induced toxicity in human SH-SY5Y cells assessed as increase in cell viability at 1 to 250 mg/l measured after 48 hrs by MTT assay. Format: functional, cell-based. The conditions noted are these: dose 1-250 mg/L. Summed up:
as §3

In series [14] the test system is SH-SY5Y. The series can be described thus: Neuroprotective activity against amyloid beta (1 to 42)-induced toxicity in human SH-SY5Y cells assessed as decrease in BACE1 mRNA expression at IC50 measured after 48 hrs by SYBR green dye based RT-qPCR analysis. Format: functional, cell-based. Summed up:
as §2

Series [15] deals with Erythrocyte. Kind of series: Cytoprotective activity against H2O2-induced oxidative damage in human RBC assessed as increase in cell viability measured after 72 hrs by LDH release assay. Format: functional, cell-based. Summed up: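 Heparinized whole blood cultured with phytohemagglutinin. Cells were co-incubated with 50 or 100 μM hybrid and H2O2 (25 μM). Viability was read by MTT: lymphocytes at 2×10^5 per well, MTT 4 h at 37°C, formazan dissolved in DMSO, absorbance 570 nm. LDH release was measured on 100 μL medium with a commercial kit. Results are relative to untreated control.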

Series [16] is described as follows: Stability in simulated gastric fluid at pH 1.2 assessed as relative difference measured after 30 mins in presence of pepsin by HPLC analysis. It counts as ADME. The note with it: isolated protein, pH 1.2, 0.5 h. Summed up: as §1
Series [17] has as its system SH-SY5Y. The series can be described thus: Neuroprotective activity against amyloid beta (1 to 42)-induced toxicity in human SH-SY5Y cells assessed as decrease in APH1alpha mRNA expression at IC50 measured after 48 hrs by SYBR green dye based RT-qPCR analysis. It counts as functional, cell-based. Summed up: as §2
In series [18] the test system is SH-SY5Y. Kind of series: Neuroprotective activity against amyloid beta (1 to 42)-induced toxicity in human SH-SY5Y cells assessed as increase in cell viability at 1 to 250 mg/l measured after 48 hrs by LDH release assay. It counts as functional, cell-based. The note with it: dose 1-250 mg/L. Summed up:
as §3

Series [19] deals with SH-SY5Y. Kind of series: Neuroprotective activity against amyloid beta (1 to 42)-induced toxicity in human SH-SY5Y cells assessed as decrease in MAPT mRNA expression at IC50 measured after 48 hrs by SYBR green dye based RT-qPCR analysis. Format: functional, cell-based. Summed up:
as §2

The test system of series [20] is SH-SY5Y. The series can be described thus: Neuroprotective activity against amyloid beta (1 to 42)-induced toxicity in human SH-SY5Y cells assessed as decrease in BDNF mRNA expression at IC50 measured after 48 hrs by SYBR green dye based RT-qPCR analysis. Format: functional, cell-based. Summed up:
as §2

The test system of series [21] is SH-SY5Y. The series can be described thus: Neuroprotective activity against amyloid beta (1 to 42)-induced toxicity in human SH-SY5Y cells assessed as decrease in APOE mRNA expression at IC50 measured after 48 hrs by SYBR green dye based RT-qPCR analysis. It counts as functional, cell-based. Summed up: as §2
For series [22], the system named is SH-SY5Y. Kind of series: Neuroprotective activity against amyloid beta (1 to 42)-induced toxicity in human SH-SY5Y cells assessed as decrease in APP mRNA expression at IC50 measured after 48 hrs by SYBR green dye based RT-qPCR analysis. Format: functional, cell-based. Summed up: as §2

Structures are written as SMILES. Active and inactive are the calls of the source. The calls are words filed in the database; no cut-off is given here.

For the compound `COc1cc(/C=C/C(=O)NCCCNC(=O)CCCCC2CCSS2)ccc1O` (centres undefined), the Activity is 1.19% in series [1]; “Dose-dependent effect” in series [4]; 6.7% in series [7]; “Non-Toxic” in series [9]; 0.4% in series [10]; 9.97% in series [11]. Also, the Activity in [12] is 1.13%; in [15], “Dose-dependent effect”. Besides, the “fold change (FC)” value is on record as 1.78% in series [2], 0.36% in [3] and 0.43% in series [16]. Moreover, the result in series [5], in series [6], in [8], in series [13], in series [14] and in series [17] was Active. Further, the result in series [18], in [19], in [20], in [21] and in series [22] was Active.

Consider `O=C(CCCCC1CCSS1)NCCCCCOC(=O)Cc1ccc(O)c(O)c1` (centres undefined), for which the Activity was 1.86% in series [1]; “Dose-dependent effect” in series [4]; 32.3% in series [7]; “Non-Toxic” in series [9]; 0.4% in series [10]; 9.69% in series [11]. Further, the Activity is 1.04% in series [12] and “Dose-dependent effect” in [15]. The “fold change (FC)” value is recorded as 100% in [2], 35.42% in series [3] and 79.35% in [16]. The outcome in [5], in series [6], in series [8], in series [13], in [14] and in series [17] was Active. Besides, the result in [18], in [19], in [20], in series [21] and in series [22] was Active.
